Data: ChEMBL document CHEMBL1139917, “Synthesis of isoquinuclidine analogs of chloroquine: antimalarial and antileishmanial activity” (Bioorg Med Chem, 2007)
In brackets after ≈: the same amount, converted by molar mass.

Assays:
Plasmodium falciparum [1] = assay: Antimalarial activity against chloroquine-sensitive Plasmodium falciparum D6; format: functional, organism-based
Procedure, shortened: (§1)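 P. falciparum D6 (Sierra Leone, chloroquine-sensitive) and W2 (Indochina, chloroquine-resistant) clones were kept in type A human RBCs and subcultured daily. The assay used infected-cell suspensions at 2% parasitemia and 2% hematocrit in 96-well microplates, run in duplicate across several concentrations. IC50 was taken from dose curves. Artemisinin and chloroquine served as drug controls, with DMSO as vehicle control.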

[2] = Selectivity index, ratio of IC50 for Vero cells to IC50 for chloroquine-sensitive Plasmodium falciparum D6; format: functional
Procedure, shortened: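 Ratio of Vero cell cytotoxicity (Neutral Red, run in parallel) to activity against P. falciparum D6 (Sierra Leone, chloroquine-sensitive). Parasite assay: D6 grown in type A human RBCs, subcultured daily; infected cells at 2% parasitemia, 2% hematocrit in 96-well plates; duplicate wells at several concentrations. IC50 from dose curves; DMSO vehicle control.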

Plasmodium falciparum [3] = assay: Antimalarial activity against chloroquine-resistant Plasmodium falciparum W2; format: functional, organism-based; procedure, shortened: as §1
[4] = Selectivity index, ratio of IC50 for Vero cells to IC50 for chloroquine-resistant Plasmodium falciparum W2; format: functional
Procedure, shortened: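 Vero (monkey kidney fibroblast) cytotoxicity was run in parallel with the P. falciparum W2 assay using the Neutral Red assay, with IC50 taken from growth inhibition curves. The selectivity index is the Vero IC50 divided by the W2 IC50.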

Vero = assay: Cytotoxicity against Vero cells by neutral red assay; format: cell-based; details: chlorocebus sabaeus
Procedure, shortened: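 VERO (monkey kidney fibroblast) cells tested in parallel with the antiparasitic assays. Viability read by Neutral Red assay. IC50 computed from growth inhibition curve.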

Leishmania donovani = assay: Antileishmanial activity against Leishmania donovani promastigotes after 72 hrs by Alamar blue assay; format: functional, organism-based
Procedure, shortened: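 Leishmania donovani promastigote culture at 2 × 10⁶ cells/mL, 96-well format; compounds diluted in DMSO. Incubation 72 h at 26 °C. Growth read by Alamar blue adapted to fluorometric readout. Pentamidine and amphotericin B as standard agents. IC50 computed from growth inhibition curve.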

Compound	IC50 (Plasmodium falciparum [1])	Ratio IC50 [2]	IC50 (Plasmodium falciparum [3])	Ratio IC50 [4]	Activity (Vero)	IC50 (Leishmania donovani)	IC90 (Leishmania donovani)
N#CC1CC2CCC1N(c1ccnc3cc(Cl)ccc13)C2 (stereo not drawn)	0.35 µg/mL (≈ 1.18 µM)	>13.6	0.17 µg/mL (≈ 0.571 µM)	>28	Non-toxic	16 µg/mL (≈ 53.7 µM)	33 µg/mL (≈ 111 µM)
CN1CC2CCC1C(CNc1ccnc3cc(Cl)ccc13)C2 (stereo not drawn)	0.0038 µg/mL (≈ 0.012 µM)	>1252.3	0.004 µg/mL (≈ 0.0127 µM)	>1190	Non-toxic	3 µg/mL (≈ 9.5 µM)	6.5 µg/mL (≈ 20.6 µM)
CCNCC1CC2CCC1N(c1ccnc3cc(Cl)ccc13)C2 (stereo not drawn)	0.28 µg/mL (≈ 0.849 µM)	>17	0.11 µg/mL (≈ 0.333 µM)	>43.2	Non-toxic	7.2 µg/mL (≈ 21.8 µM)	29 µg/mL (≈ 87.9 µM)
C[C@@H]1CC[C@H]2[C@@H](C)C(=O)O[C@@H]3O[C@@]4(C)CC[C@@H]1[C@]32OO4 [ARTEMISININ]	0.0036 µg/mL (≈ 0.0128 µM)		0.0018 µg/mL (≈ 0.00638 µM)				
C[C@@H]1[C@H](O)[C@@H](C)/C=C/C=C/C=C/C=C/C=C/C=C/C=C/[C@H](O[C@@H]2O[C@H](C)[C@@H](O)[C@H](N)[C@@H]2O)C[C@@H]2O[C@](O)(C[C@@H](O)C[C@@H](O)[C@H](O)CC[C@@H](O)C[C@@H](O)CC(=O)O[C@H]1C)C[C@H](O)[C@H]2C(=O)O [AMPHOTERICIN B]						0.18 µg/mL (≈ 0.195 µM)	1.8 µg/mL (≈ 1.95 µM)
NCC1CC2CCC1N(c1ccnc3cc(Cl)ccc13)C2 (stereo not drawn)	0.13 µg/mL (≈ 0.431 µM)	>36.6	0.18 µg/mL (≈ 0.596 µM)	>26.4	Non-toxic	4.2 µg/mL (≈ 13.9 µM)	20 µg/mL (≈ 66.3 µM)
CCN(CC)CC1CC2CCC1N(c1ccnc3cc(Cl)ccc13)C2 (stereo not drawn)	0.31 µg/mL (≈ 0.866 µM)	>15.4	0.2 µg/mL (≈ 0.559 µM)	>23.8	Non-toxic	3.8 µg/mL (≈ 10.6 µM)	8 µg/mL (≈ 22.4 µM)
CN(C)CC1CC2CCC1N(c1ccnc3cc(Cl)ccc13)C2 (stereo not drawn)	0.012 µg/mL (≈ 0.0364 µM)	>396.7	0.018 µg/mL (≈ 0.0546 µM)	>264.4	Non-toxic	1.9 µg/mL (≈ 5.76 µM)	6 µg/mL (≈ 18.2 µM)
N=C(N)c1ccc(OCCCCCOc2ccc(C(=N)N)cc2)cc1 [PENTAMIDINE]						2.8 µg/mL (≈ 8.22 µM)	10 µg/mL (≈ 29.4 µM)
